Bioassay records deposited in PubChem by several laboratories.
Furin inhibitor: inhibitors of human furin. 0.061% of 220,000 active. purified furin, fluorogenic substrate cleavage. inhibition, % at 20 µM or 30 µM. P09958; in the data active means inhibition above about 25%
Target sequence (P09958 108-714 limits assumed): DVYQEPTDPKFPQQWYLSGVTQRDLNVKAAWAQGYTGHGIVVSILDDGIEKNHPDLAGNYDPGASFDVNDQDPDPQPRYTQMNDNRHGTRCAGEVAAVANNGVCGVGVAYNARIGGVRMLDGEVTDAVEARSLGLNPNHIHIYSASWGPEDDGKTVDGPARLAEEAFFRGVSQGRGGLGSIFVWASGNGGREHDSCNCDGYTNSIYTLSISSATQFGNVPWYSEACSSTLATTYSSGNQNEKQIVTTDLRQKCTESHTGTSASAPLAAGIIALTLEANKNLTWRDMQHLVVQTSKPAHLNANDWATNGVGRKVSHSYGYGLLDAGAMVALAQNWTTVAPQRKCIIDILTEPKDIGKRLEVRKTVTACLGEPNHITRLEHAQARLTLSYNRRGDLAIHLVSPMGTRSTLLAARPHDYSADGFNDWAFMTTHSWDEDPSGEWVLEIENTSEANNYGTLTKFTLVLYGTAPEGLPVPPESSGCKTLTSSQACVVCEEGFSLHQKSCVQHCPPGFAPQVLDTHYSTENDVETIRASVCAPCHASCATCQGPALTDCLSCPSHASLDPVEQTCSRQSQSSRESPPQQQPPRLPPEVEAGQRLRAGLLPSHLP
NCF1 inh: p47phox (human) inhibition; p47phox/p22phox peptide binding, fluorescence polarization, 2 h; inhibition, % at 24.7 µM; 0.53% of 220,000 active; AID 1274;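 active means inhibition above about 30%, limit read from the data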;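 further: 0% = p47phox with labelled peptide and 100% = labelled peptide alone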
Calpain2 inh: inhibitors of pig calpain II; purified calpain II, fluorogenic peptide substrate, 30 min; inhibition, % at 16 µM; 0.37% of 220,000 active;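 active means inhibition above about 50%, limit read from the data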
RBBP9 inhibitor: inhibitors of human serine hydrolase RBBP9; recombinant RBBP9, FP-Rh probe fluorescence polarization; 0.2% of 220,000 active; inhibition, % at 7.94 µM;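 active means inhibition above the campaign mean of all tested compounds plus 3 SD, cut at about 14% in these data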;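 further: plate controls were DMSO wells with RBBP9 for no effect and wells lacking RBBP9 protein for full effect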
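Measured by – fluorescence polarization · Test system – RBBP9 protein · Input – 2.5 µM RBBP9 dispensing solution, before mixing · Measure – percent inhibition from mP, scaled between DMSO and no-protein wells · Benchmarks – DMSO-treated enzyme wells and wells lacking RBBP9 · Times – preincubation 30 min plus labeling 45 min at 25 °C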
Numbers without * were called inactive; i = inactive; . = no result shown; + = active, no number. Only some compounds are listed: those with a hit (about 1.1% of all), similar ones and a draw of the others.

SMILES	Furin inhibitor	NCF1 inh	Calpain2 inh	RBBP9 inhibitor
O=C(Oc1ccc2c(c1)OCO2)C12CC3CC(CC(C3)C1)C2	-13.2	4.1	66.2*	2.2
COc1cc(NC(=O)c2cc3ccccc3cc2O)c(OC)cc1Cl	-24.7	-9.3	-60.4	3.6
CCOC(=O)c1c(CC(C)C)csc1/N=C/C1C(=O)CC(C)(C)CC1=O	-15.3	-11.3	-141.1	-1.1
CCOC(=O)Cn1nc(C)n(-c2ccccc2)c1=O	-19.3	-0.4	20.8	-1.7
CC(C)n1nc(C(=O)OCC(=O)c2c[nH]c3ccccc23)c2ccccc2c1=O	-9.9	-31.6	45.5	-1.6
CC(OC(=O)c1ccccc1Nc1ccc(SC(F)F)cc1)C(N)=O (stereo not drawn)	4.3	-5.8	68.2*	-20.3
O=C(Oc1ccc(O)cc1)C12CC3CC(CC(C3)C1)C2	-28.8	-10.5	7.9	-7.2
Cc1ccc(C(=O)NCCSc2ccccc2)cc1S(=O)(=O)Nc1ccccc1	-4.5	-12.4	6.5	-17.3
Cc1cc2ccccn2c1C(=O)c1ccc([N+](=O)[O-])o1	-14.3	5.6	30.7	-7.3
FC(F)(F)c1nnc2ccc(NCc3ccccc3)nn12	-12.8	3.5	91.8*	-14.3
Cc1ccc(Nc2nc(=O)c3cccnc3s2)cc1	-17.3	-10.5	16.4	-10.1
COc1ccc(C2C(C#N)=C(N)OC3=C2C(=O)CC(C)(C)C3)cc1Cn1nc(C)c([N+](=O)[O-])c1C (stereo not drawn)	-10.9	-6.4	-8.9	-9.4
COC(=O)c1ccc2c(=O)n(CC3CCCO3)c(SCC(=O)Nc3ccc(OC)cc3OC)nc2c1 (stereo not drawn)	-16.4	30.8*	23.6	1.1
O=C(c1cc(-c2ccncc2)nc2ccc(Cl)cc12)N1CCN(Cc2ccc3c(c2)OCO3)CC1	-21.6	47.8*	-61.5	3.0
O=C(CN1C(=O)/C(=C2\SC(=S)N(C3CCS(=O)(=O)C3)C2=O)c2ccccc21)Nc1ccccc1 (stereo not drawn)	-5.4	68.9*	47.9	-3.4
Cc1cccc(C)c1NC(=O)N1C(C(=O)O)CSC1C(=O)O (stereo not drawn)	-0.6	66.7*	15.3	-1.9
O=C(COC(=O)CC12CC3CC(CC(C3)C1)C2)Nc1cccnc1Cl	-4.3	7.9	59.3*	-13.8
Cn1c(NCc2ccco2)nc2c1c(=O)n(Cc1ccc(Br)cc1)c(=O)n2C	-9.7	-8.7	71.0*	-10.6
CN1CCc2c(sc(NC(=O)c3cc4cc([N+](=O)[O-])ccc4s3)c2C(N)=O)C1	-16.8	77.4*	-110.0	-4.1
Cc1cc2c(C)nc(N/N=C/c3ccc([N+](=O)[O-])cc3)nc2o1	-3.0	44.1*	7.6	-5.8
O=C1NC[C@H](c2ccccc2)N(CCc2cccc(F)c2)C1=O	-26.6	-12.6	-3.7	.
COc1ccc(NC(=O)Nc2ccc3oc(C)nc3c2)cc1	-1.6	-6.6	20.7	0.4
O=[N+]([O-])c1ccc(N/N=C\c2cccn2-c2ccccc2)nc1	-15.9	38.0*	24.9	-1.5
COc1cc(/C=N/NC(=O)c2cc(C)oc2C)ccc1O	-13.6	36.9*	-21.2	2.3
CCCCN(CCCC)C(=O)/C=C/c1cccc([N+](=O)[O-])c1	-22.8	3.8	62.1*	-2.5
SMILES	Furin inhibitor	NCF1 inh	Calpain2 inh	RBBP9 inhibitor
COc1ccc(/C=C/C(=O)NCCN=C2NS(=O)(=O)c3ccccc32)cc1	-19.3	-5.9	2.2	-2.9
CCc1cc(=S)n2c([nH]c3ccccc32)c1C#N	-22.4	-4.6	-217.4	-3.5
CC(=O)NCCOc1nc(N2CCCCC2)nc(N2CCCCC2)n1	-8.0	1.4	-16.1	-11.8
CCSc1n[nH]c(=S)s1	-23.0	-6.3	-19.4	-4.5
CC(C)Cn1c(N)c(C(=O)COC(=O)c2ccncc2)c(=O)n(C)c1=O	-22.1	-18.7	-16.6	-6.2
Cc1cc([N+](=O)[O-])nn1CCCC(=O)NCc1ccccc1	-5.6	-10.0	-16.7	-1.9
COc1ccccc1C(C)NCC(=O)Nc1c(F)cccc1F (stereo not drawn)	-32.2	-3.9	-20.4	-0.4
CC(C)Cn1c(N)c(C(=O)COC(=O)CC23CC4CC(CC(C4)C2)C3)c(=O)n(C)c1=O	-14.8	-22.3	70.8*	-11.4
Cc1cccc(NC(=O)NCc2ccc3[nH]c(C)cc3c2)c1	-19.6	-6.3	97.2*	-8.8
CCn1nc(C(=O)OCC(=O)c2c[nH]c3ccccc23)c2ccccc2c1=O	-12.4	-29.5	55.9*	-16.8
O=C(COC(=O)c1ccccc1O)Nc1cccnc1Cl	-15.3	4.0	-10.4	0.2
Cc1ccc(C(O)c2nc3ccccc3n2C(C)C)cc1 (stereo not drawn)	-18.9	70.8*	-37.5	-4.7
CCOC(=O)c1nc2cc3n(c(CC(C)C)c-2c1C)CC(C)=C3C	-33.8	-19.5	-283.7	0.0
CC(C)NC(=O)CN1CCN(Cc2nc(C(c3ccccc3)c3ccccc3)no2)CC1	-31.5	-7.3	-27.7	-9.3
N#CC1=C(N)NC(SCc2ccc(Cl)cc2)=C(C#N)C12CCCCC2	-11.3	-15.1	64.3*	0.2
Cc1nn(-c2ccccc2)c(C)c1/C=N/NC(=O)CSc1nnc(SCc2cccc3ccccc23)s1	-9.1	-12.0	-24.5	-12.3
O=C(Nc1ccc2c(c1)OCO2)c1cnn2c(C(F)(F)F)cc(-c3ccco3)nc12	-11.7	-11.4	-24.0	-0.4
Cc1ccc(S(=O)(=O)N(C)CC(=O)N2CCN(C(=O)c3ccco3)CC2)cc1	-31.5	-1.3	-7.1	-4.2
CCCCNC(=O)c1ccccc1C(=O)NCCCC	-20.4	-0.9	91.4*	-3.8
FC(F)(F)c1nnc2ccc(NCc3cccnc3)nn12	-20.5	-1.6	-8.1	-6.7
CCNC(=O)COC(=O)/C=C/c1cccc([N+](=O)[O-])c1	-12.5	-10.0	3.3	-6.5
Cc1csc(NC(=O)c2cncc(Br)c2)n1	-12.8	-2.4	5.0	-2.5
Cc1nc(-c2ccc(Cl)cc2)sc1C1(C)CC(c2cccc(F)c2)=NO1 (stereo not drawn)	-18.2	-0.9	10.3	.
CCOc1ccc(N/C=C/C(=O)c2ccc(C)cc2)c([N+](=O)[O-])c1	-8.1	36.8*	16.4	-3.3
O=C(Nc1ccc([N+](=O)[O-])cc1)C1CC1(c1ccccc1)c1ccccc1 (stereo not drawn)	-10.3	-11.5	5.0	-7.5
SMILES	Furin inhibitor	NCF1 inh	Calpain2 inh	RBBP9 inhibitor
COC(=O)c1c(C)noc1-c1snnc1C	-14.3	-5.9	-13.1	-1.6
S=C(Nc1ccc2nccnc2c1)N1CCOCC1	-16.8	3.0	-27.6	0.5
O=c1c(Cc2ccc(Cl)cc2Cl)c(O)ccn1CCCN1CCOCC1	-20.1	-6.4	6.3	-2.6
CC(C)OC(=O)c1cccc2c1C(=O)c1ccccc1-2	-2.1	49.8*	23.7	-6.7
CC1(C)C(C=C(Cl)Cl)C1C(=O)Nc1ccc([N+](=O)[O-])cc1 (stereo not drawn)	6.9	-12.1	52.7*	-11.3
Cc1ccc(Cl)cc1N1CCN(C(=O)c2ccc3nc[nH]c3c2)CC1	-7.1	122.9*	-29.9	1.9
Cc1ccc2sc(N(CCCN(C)C)C(=O)c3nc4ccccc4s3)nc2c1C	-11.9	32.0*	i	2.1
CCOC(=O)C1CCN(C(=O)c2ccc(CNS(=O)(=O)c3ccc(C)cc3)cc2)CC1	-0.9	32.9*	6.9	-8.2
O=C1C(=Cc2cccn2-c2ccccc2)C(=O)c2ccccc21	-3.4	32.9*	-28.2	-6.2
COCCN=c1scc(-c2ccccc2)n1/N=C/c1c[nH]c2ccccc12	-11.6	-8.9	-8.2	0.3
Fc1ccc(NC(=S)Nc2ccccc2N2CCOCC2)cc1Cl	-10.6	0.7	1.8	4.5
